Measurements from ChEMBL document CHEMBL4033670, “Synthesis, characterization, molecular docking and in vitro antimalarial properties of new carboxamides bearing sulphonamide” (Eur J Med Chem, 2017).

Key:
Type in all cases: functional
[1] = Antioxidant activity assessed as inhibition of DPPH radical generation at 0.04 mg/ml after 20 mins under dark condition by UV-Visible spectrophotometric analysis relative to control
[2] = Antioxidant activity assessed as inhibition of DPPH radical generation at 0.01 mg/ml after 20 mins under dark condition by UV-Visible spectrophotometric analysis relative to control
[3] = Antioxidant activity assessed as DPPH radical scavenging activity after 20 mins under dark condition by UV-Visible spectrophotometric analysis
Method in brief: (§1)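 Test compounds were made up in ethanol at 1.0, 2.0, 3.0, 4.0 and 5.0 mg/mL (solution concentrations before mixing). 1 mL of each was shaken with 4 mL of 0.1 mM ethanolic DPPH and kept in the dark at room temperature for 20 min. The decrease in A517 was read against an ethanol baseline. A DPPH blank had no compound. Scavenging % = [(Ac − As)/Ac] × 100.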

[4] = Antioxidant activity assessed as inhibition of DPPH radical generation at 0.02 mg/ml after 20 mins under dark condition by UV-Visible spectrophotometric analysis relative to control
[5] = Antioxidant activity assessed as inhibition of DPPH radical generation at 0.03 mg/ml after 20 mins under dark condition by UV-Visible spectrophotometric analysis relative to control
[6] = Antioxidant activity assessed as inhibition of DPPH radical generation at 0.05 mg/ml after 20 mins under dark condition by UV-Visible spectrophotometric analysis relative to control
[7] = Antioxidant activity assessed as inhibition of DPPH radical generation at 3 mg/ml after 20 mins under dark condition by UV-Visible spectrophotometric analysis relative to control; method in brief: as §1
[8] = Antioxidant activity assessed as inhibition of DPPH radical generation at 4 mg/ml after 20 mins under dark condition by UV-Visible spectrophotometric analysis relative to control; method in brief: as §1
[9] = Antioxidant activity assessed as inhibition of DPPH radical generation at 2 mg/ml after 20 mins under dark condition by UV-Visible spectrophotometric analysis relative to control; method in brief: as §1
[10] = Antioxidant activity assessed as inhibition of DPPH radical generation at 1 mg/ml after 20 mins under dark condition by UV-Visible spectrophotometric analysis relative to control; method in brief: as §1
[11] = test system: Plasmodium falciparum; test: Antimalarial activity against ring stage chloroquine-resistant Plasmodium falciparum W2 preincubated for 48 hrs measured after 48 hrs in presence of 10% human serum by YOYO-1 dye-based FACS analysis
Method in brief: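 Sorbitol-synchronized ring-stage W2 parasites at 0.1% parasitemia grown 48 h in RPMI-1640 + 10% human serum under 3% O2/6% CO2/91% N2 with inhibitors (from 1000× DMSO stocks), no media change. Fixed 48 h in 1% formaldehyde/PBS pH 7.4 at room temperature. Stained with 1 nM YOYO-1 in 0.1% Triton X-100/PBS. Parasitemia read by flow cytometry.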

[12] = Antioxidant activity assessed as inhibition of DPPH radical generation at 5 mg/ml after 20 mins under dark condition by UV-Visible spectrophotometric analysis relative to control; method in brief: as §1

Structure (SMILES)	inhibition [1]	inhibition [2]	IC50 [3]	inhibition [4]	inhibition [5]	inhibition [6]	inhibition [7]	inhibition [8]	inhibition [9]	inhibition [10]	MIC99 [11]	inhibition [12]
O=C1O[C@H]([C@@H](O)CO)C(O)=C1O [ASCORBIC ACID]	30%	15%	0.34 mM	20%	25%	40%						
CC(=O)c1ccc(NC(=O)C2CC(O)CN2S(=O)(=O)c2ccccc2)cc1 (stereo unspecified)			3.8 mM				49.8%	54.5%	57%	40.2%	0.16 µM	58.7%
CC(=O)c1ccc(NC(=O)C(CC(C)C)N(C(=O)c2ccccc2)S(=O)(=O)c2ccc([N+](=O)[O-])cc2)cc1 (stereo unspecified)			8.4 mM				62.3%	71%		45%	0.06 µM	81.3%
CC(=O)c1ccc(NC(=O)C(CC(C)C)N(C(=O)c2ccccc2)S(=O)(=O)c2ccc(C)cc2)cc1 (stereo unspecified)			11 mM				63.1%	67.2%	58.1%	54%	0.17 µM	71.3%
CC(=O)c1ccc(NC(=O)C(C(C)C)N(C(=O)c2ccccc2)S(=O)(=O)c2ccc([N+](=O)[O-])cc2)cc1 (stereo unspecified)			6.8 mM				29.8%	27.2%	29.8%	29.8%	1.57 µM	27.4%
CC(=O)c1ccc(NC(=O)C(Cc2c[nH]c3ccccc23)N(C(=O)c2ccccc2)S(=O)(=O)c2ccccc2)cc1 (stereo unspecified)			51 mM				47%	54.1%	39.4%	31.7%		61.2%
CCC(C)C(C(=O)Nc1ccc(C(C)=O)cc1)N(C(=O)c1ccccc1)S(=O)(=O)c1ccc(C)cc1 (stereo unspecified)			10 mM				33.4%	41%	25.7%	18.6%	5.11 µM	47.3%
CC(=O)c1ccc(NC(=O)C2CCCN2S(=O)(=O)c2ccc(C)cc2)cc1 (stereo unspecified)			36 mM				20.7%	20.7%	20.7%	20.6%	1.45 µM	20.7%
CCN(CC)CCCC(C)Nc1ccnc2cc(Cl)ccc12 (stereo unspecified) [CHLOROQUINE]											0.06 µM	
CC(=O)c1ccc(NC(=O)CN(C(=O)c2ccccc2)S(=O)(=O)c2ccc(C)cc2)cc1			102 mM				18.2%	18.4%	18.1%	17.9%	0.72 µM	18.7%
CC(=O)c1ccc(NC(=O)C2CC(O)CN2S(=O)(=O)c2ccc([N+](=O)[O-])cc2)cc1 (stereo unspecified)			7.1 mM				58.7%	60.1%		43.2%	0.32 µM	70.7%
CC(=O)c1ccc(NC(=O)C(C(C)C)N(C(=O)c2ccccc2)S(=O)(=O)c2ccc(C)cc2)cc1 (stereo unspecified)			12 mM				29.7%	36.6%	22.7%	15.6%	2.82 µM	42.7%
CC(=O)c1ccc(NC(=O)C(C(C)C)N(C(=O)c2ccccc2)S(=O)(=O)c2ccccc2)cc1 (stereo unspecified)			13 mM				47.5%	52.2%	41.3%	32.1%	1.7 µM	54.2%
CC(=O)c1ccc(NC(=O)CN(C(=O)c2ccccc2)S(=O)(=O)c2ccc([N+](=O)[O-])cc2)cc1			58 mM				20.6%	20.7%	20.6%	20.6%	0.18 µM	20.7%
CCC(C)C(C(=O)Nc1ccc(C(C)=O)cc1)N(C(=O)c1ccccc1)S(=O)(=O)c1ccc([N+](=O)[O-])cc1 (stereo unspecified)			50 mM				42.1%	48.4%	31.7%	28.6%	0.2 µM	53.2%
C=C[C@H]1CN2CC[C@H]1C[C@H]2[C@H](O)c1ccnc2ccc(OC)cc12 [QUININE]											0.83 µM	
CC(=O)c1ccc(NC(=O)C(Cc2ccccc2)N(C(=O)c2ccccc2)S(=O)(=O)c2ccc([N+](=O)[O-])cc2)cc1 (stereo unspecified)			39 mM				34.5%	40%	26.8%	19.3%	0.08 µM	49.2%
CC(=O)c1ccc(NC(=O)C(Cc2c[nH]c3ccccc23)N(C(=O)c2ccccc2)S(=O)(=O)c2ccc([N+](=O)[O-])cc2)cc1 (stereo unspecified)			0.73 mM				23.5%	24%	22.9%	22.1%		24.3%
CC(=O)c1ccc(NC(=O)C(Cc2ccccc2)N(C(=O)c2ccccc2)S(=O)(=O)c2ccccc2)cc1 (stereo unspecified)			11 mM				7.21%	9.28%	4.37%	2.18%	0.9 µM	11%
CC(=O)c1ccc(NC(=O)C(Cc2ccccc2)N(C(=O)c2ccccc2)S(=O)(=O)c2ccc(C)cc2)cc1 (stereo unspecified)			7.6 mM				39.6%	48.5%	32.7%	25.4%	0.78 µM	53.6%
CC(=O)c1ccc(NC(=O)CN(C(=O)c2ccccc2)S(=O)(=O)c2ccccc2)cc1			32 mM				40.7%	40.9%	40.5%	40.5%	0.97 µM	45.4%
CC(=O)c1ccc(NC(=O)C2CCCN2S(=O)(=O)c2ccc([N+](=O)[O-])cc2)cc1 (stereo unspecified)			19 mM				24.3%	25.3%	23.5%	22.7%	6.74 µM	25.6%
CCC(C)C(C(=O)Nc1ccc(C(C)=O)cc1)N(C(=O)c1ccccc1)S(=O)(=O)c1ccccc1 (stereo unspecified)			8.6 mM				14.2%	15.5%	11.3%	9.71%	1.25 µM	16.8%
CC(=O)c1ccc(NC(=O)C2CCCN2S(=O)(=O)c2ccccc2)cc1 (stereo unspecified)			69 mM				29.1%	33.4%	25.8%	22.8%	0.11 µM	35.7%
CC(=O)c1ccc(NC(=O)C(CC(C)C)N(C(=O)c2ccccc2)S(=O)(=O)c2ccccc2)cc1 (stereo unspecified)			3.2 mM				40.7%	46.9%	54.2%	27.7%	0.26 µM	52.2%
CC(=O)c1ccc(NC(=O)C(Cc2c[nH]c3ccccc23)N(C(=O)c2ccccc2)S(=O)(=O)c2ccc(C)cc2)cc1 (stereo unspecified)			0.045 mM				39.5%	39.5%	58%	39.5%		39.5%
CC(=O)c1ccc(NC(=O)C2CC(O)CN2S(=O)(=O)c2ccc(C)cc2)cc1 (stereo unspecified)			25 mM				12.7%	12.9%	12.5%	12.4%	2.27 µM	13%
